Measured values of several laboratories.
Protocols differ between the studies behind these lines.

Clc1ccccc1C(c1ccccc1)(c1ccccc1)n1ccnc1  inhibition zone (Mucor; microbial growth, disc diffusion; 20000 µg/mL): 22 mm
O=C(CN1C(=O)/C(=C/c2cccc([N+](=O)[O-])c2)SC1=S)Nc1ccccc1  inhibition (PC-3; cell growth or viability, MTT; 10 µM): 17.6%
O=C(Cc1c[nH]c2ccccc12)Nc1ccc(F)c(F)c1  IC50 (ABTS scavenging): 1080 nM
O=C(CN1C(=O)/C(=C/c2ccccc2O)SC1=S)Nc1ccccc1  inhibition (A549; cell growth or viability, MTT; 10 µM): 34.5%
O=C(Cc1c[nH]c2ccccc12)Nc1cccc(F)c1  IC50 (ABTS scavenging): 1120 nM
CC(C)C[C@H](NC(=O)[C@H](Cc1ccccc1)NC(=O)c1cnccn1)B(O)O  IC50 (NCI-H1048; cell growth or viability, ATP luminescence): 17 nM
COc1ccc(OC)c(NC(=O)Cc2c[nH]c3ccccc23)c1  IC50 (ABTS scavenging): 1430 nM
COc1ccc(-c2ccc(-c3ccc(C(=N)N)nc3)s2)cc1  GI50 (OVCAR-4; cell growth or viability, SRB): 1790 nM
COc1ccccc1-c1n[nH]c2nc(N[C@H]3CC[C@H](NS(=O)(=O)CCCOCCOCCNC(=O)OC(C)(C)C)CC3)ncc12  EC50 (Leishmania donovani; parasite growth; THP-1; intracellular, amastigote): 5240 nM
O=C(CN1C(=O)/C(=C/c2cccc(O)c2)SC1=S)Nc1ccccc1  inhibition (PC-3; cell growth or viability, MTT; 10 µM): 12.6%
COc1cc(NC(=O)Cc2c[nH]c3ccccc23)ccc1C  IC50 (ABTS scavenging): 1110 nM
COc1cc(Nc2nccc(-c3cnn4nc(OC)ccc34)n2)cc(C(F)(F)F)c1  IC50 (Ishikawa; cell growth or viability, ATP luminescence): 450 nM
